Where two headings read alike, the source gives them in different places.
Columns and labels:
H157 cells [1] = assay: Transmission electron microscopy; format: cell-based, human; details: 24 h, IC50 concentrations
Outline: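 About 10^6 H157 cells were treated 24 h after seeding and incubated a further 24 h; untreated and auranofin-treated cells served as references. Cells were fixed in 1.5% glutaraldehyde in 0.2 M sodium cacodylate pH 7.4, post-fixed in 1% OsO4 and embedded in epoxy. Sections were 1 μm (toluidine blue) or 90 nm (uranyl acetate/lead citrate), imaged at 75 kV.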

[2] = tested on: PSN‐1 pancreatic cancer cells; assay: MTT cytotoxicity, 72 h; format: cell-based, human; details: read-out: IC50 (μM)±SD PSN‐1, MTT test
[3] = tested on: 2008 ovarian cancer cells; assay: MTT cytotoxicity, 72 h; format: cell-based, human; details: read-out: IC50 (μM)±SD 2008, MTT test
Outline: (§1)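 The 2008 and H157 cells were kept in RPMI-1640, and A375 cells in DMEM, each with 10% FCS, antibiotics and 2 mM glutamine, at 37 °C, 5% CO2. Cells (3–8×10^3/well) were exposed 72 h in triplicate, with DMSO at 0.5% final. MTT was added for 5 h, followed by SDS/0.01 M HCl overnight, then A570 relative to untreated wells. IC50 came from a 4-PL fit, means of ≥4 independent experiments.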

[4] = tested on: MCF‐7 breast cancer cells; assay: MTT cytotoxicity, 72 h; format: cell-based, human; details: read-out: IC50 (μM)±SD MCF‐7, MTT test
H157 cells [5] = assay: Apoptosis induction; format: cell-based, human; details: 48 h, IC50 doses
[6] = tested on: HCT‐15 colon cancer cells; assay: MTT cytotoxicity, 72 h; format: cell-based, human; details: read-out: IC50 (μM)±SD HCT‐15, MTT test
[7] = tested on: H157 lung carcinoma cells; assay: MTT cytotoxicity, 72 h; format: cell-based, human; details: read-out: IC50 (μM)±SD H157, MTT test
Outline: as §1

A375 melanoma cells = assay: MTT cytotoxicity, 72 h; format: cell-based, human; details: read-out: IC50 (μM)±SD A375, MTT test
Outline: as §1

[8] = tested on: A431 cervical carcinoma cells; assay: MTT cytotoxicity, 72 h; format: cell-based, human; details: read-out: IC50 (μM)±SD A431, MTT test
[9] = tested on: A2780 ovarian cancer cell spheroids; assay: 3D spheroid cytotoxicity, acid phosphatase; format: cell-based, human; details: read-out: IC50 (μM)±SD A2780 spheroids; 3D spheroids, 72 h, APH assay
Outline: (§2)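 H157 or A2780 cells were seeded at 2.5×10^3 cells/well in round-bottom non-treated plates. The medium was phenol red-free RPMI-1640 with 10% FCS plus 20% methyl cellulose stock solution. Spheroids were exposed 72 h to increasing concentrations, with the compound added from DMSO to a final 0.5%. Viability was read by a modified acid phosphatase assay, and IC50 was fitted by a 4-parameter logistic model.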

[10] = tested on: H157 lung cancer cell spheroids; assay: 3D spheroid cytotoxicity, acid phosphatase; format: cell-based, human; details: read-out: IC50 (μM)±SD H157 spheroids; 3D spheroids, 72 h, APH assay
Outline: as §2

[11] = tested on: A2780 ADR ovarian cancer cells; assay: MTT cross-resistance, multi-drug resistant ovarian cells; format: cell-based, human
Outline: (§3)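 A2780 and A2780 ADR cells were grown in RPMI-1640 with 10% FCS, antibiotics and 2 mM glutamine at 37 °C, 5% CO2. Cells (3–8×10^3/well) were given compound after 24 h and exposed 72 h in triplicate, with DMSO at 0.5% final. MTT was added for 5 h, followed by SDS/0.01 M HCl overnight, then A570 as % of untreated control. IC50 came from a 4-PL fit over ≥4 experiments; RF = IC50 A2780 ADR/IC50 A2780.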

[12] = tested on: LoVo MDR colon cancer cells; assay: MTT cross-resistance, multi-drug resistant cells; format: cell-based, human
Outline: (§4)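 LoVo, LoVo MDR and LoVo-OXP cells were grown in F-12 HAM'S with 10% FCS, antibiotics and 2 mM glutamine at 37 °C, 5% CO2. LoVo-OXP had been selected over 17 months in increasing oxaliplatin. Cells (3–8×10^3/well) were exposed 72 h in triplicate, with DMSO at 0.5% final. MTT was added for 5 h, followed by SDS/0.01 M HCl overnight, then A570. IC50 came from a 4-PL fit over ≥4 experiments; RF = IC50 resistant/IC50 LoVo.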

LoVo colon cancer cells = assay: MTT cross-resistance, sensitive colon cells; format: cell-based, human; details: 72 h, read-out: IC50 (μM)±SD LoVo
Outline: as §4

[13] = tested on: A2780 ovarian adenocarcinoma cells; assay: MTT cross-resistance, sensitive ovarian cells; format: cell-based; details: Homo sapiens, A2780, 72 h, read-out: IC50 (μM)±SD A2780
Outline: as §3

[14] = tested on: LoVo‐OXP colon cancer cells; assay: MTT cross-resistance, oxaliplatin-resistant cells; format: cell-based, human
Outline: as §4

[15] = tested on: LoVo‐OXP colon cancer cells; details: as previously reported; cited from earlier work
[16] = RF=IC50 resistant cells/IC50 sensitive cells

Row | SMILES | IC50 [2] [µM] | IC50 [3] [µM] | IC50 [4] [µM] | IC50 [6] [µM] | IC50 [7] [µM] | IC50 (A375 melanoma cells) [µM] | IC50 [8] [µM] | other results
1 | CC(=O)OC[C@H]1O[C@@H]([S-])[C@H](OC(C)=O)[C@@H](OC(C)=O)[C@@H]1OC(C)=O.CCP(CC)CC.[Au+] [Auranofin, 2,3,4,6‐tetra‐o‐acetyl‐ L‐thio‐β‐D‐glyco‐pyranosato ‐S‐(triethyl‐phosphine) gold(I)] | 1 ± 0.4 | 1 ± 0.2 | 0.9 ± 0.3 | 0.1 ± 0.02 | 1.6 ± 0.3 | 2.3 ± 1 | 2 ± 0.8 | mitochondrial morphology (TEM) (H157 cells [1]): dramatic swelling of the mitochondria; apoptosis, cellular morphological changes (Hoechst 33258) (H157 cells [5]): brightly stained nuclei and morphological features typical of cells undergoing apoptosis
2 | N.N.[Cl][Pt][Cl] [Cisplatin] | 12.1 ± 2.9 | 2.2 ± 1.3 | 8.8 ± 1 | 11.3 ± 1.5 | 5.9 ± 1.1 | 3.1 ± 0.4 | 1.4 ± 0.3 | IC50 [9]: 74.2 ± 8.9 µM; IC50 [10]: 52.5 ± 1.3 µM
3 | COc1cccc2c1C(=O)c1c(O)c3c(c(O)c1C2=O)C[C@@](O)(C(=O)CO)C[C@@H]3O[C@H]1C[C@H](N)[C@H](O)[C@H](C)O1 [Doxorubicin] |  |  |  |  |  |  |  | IC50 ([11]; Homo sapiens, A2780 ADR, 72 h, read-out: IC50 (μM)±SD A2780 ADR): 0.16 ± 0.03 µM; RF (A2780 ADR/A2780) [11, 16]: 16.0 –; IC50 ([12]; Homo sapiens, LoVo, 72 h, read-out: IC50 (μM)±SD LoVo MDR): 19.2 ± 2.3 µM; RF (LoVo MDR/LoVo) [12, 16]: 17.5 –; IC50 (LoVo colon cancer cells; Homo sapiens, LoVo): 1.1 ± 0.2 µM; IC50 [13]: 0.01 ± 0.001 µM
4 | O=C(O)C(=O)O.[NH-][C@@H]1CCCC[C@H]1[NH-].[Pt+2] [oxaliplatin] |  |  |  |  |  |  |  | RF (LoVo‐OXP/LoVo) [14, 16]: ND 13.0; IC50 ([14]; read-out: IC50 (μM)±SD LoVo‐OXP, 72 h, MTT test): 14.3 µM; IC50 (LoVo colon cancer cells; MTT test): 1.1 ± 0.6 µM; resistance of LoVo OXP cells vs parental cells [15]: about 13 fold

Source: paper PMC10092581 (Chemistry (Weinheim an Der Bergstrasse, Germany), 2022)
